Consider 19 compounds from ChEMBL document CHEMBL1146275, “5-HT2C antagonists based on fused heterotricyclic templates: design, synthesis and biological evaluation” (Bioorg Med Chem Lett, 2007).

Each structure is given as a SMILES string. Calls of active or inactive are those of the source. No cut-off for these calls is given here. A value given as a limit tells only on which side of the number the result lay.

The target in series [1] is T1, 5-hydroxytryptamine receptor 2B (Homo sapiens, UniProt P41595). Put plainly: Displacement of [3H]5-HT from human 5HT2B receptor expressed in HEK293 cells. The format is cell-based. In general terms: Displacement assays read how much labelled ligand stays bound in the presence of the test substance.
The target in series [2] is T2, 5-hydroxytryptamine receptor 2C (Homo sapiens) (UniProt P28335).
T2 sequence (whole entry): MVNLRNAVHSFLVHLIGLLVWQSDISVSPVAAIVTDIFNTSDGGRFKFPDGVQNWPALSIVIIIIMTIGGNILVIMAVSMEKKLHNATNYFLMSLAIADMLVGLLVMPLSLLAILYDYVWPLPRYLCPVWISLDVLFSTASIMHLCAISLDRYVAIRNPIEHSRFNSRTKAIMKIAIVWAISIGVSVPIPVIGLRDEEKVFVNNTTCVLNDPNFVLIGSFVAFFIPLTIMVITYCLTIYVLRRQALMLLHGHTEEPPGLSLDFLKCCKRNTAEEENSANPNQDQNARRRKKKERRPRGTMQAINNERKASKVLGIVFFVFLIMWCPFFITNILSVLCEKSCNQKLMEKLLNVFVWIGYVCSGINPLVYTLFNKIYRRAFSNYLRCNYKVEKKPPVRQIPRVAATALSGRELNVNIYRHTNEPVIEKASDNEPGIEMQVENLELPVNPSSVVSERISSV
Put plainly: Agonist activity at human 5HT2C receptor expressed in HEK293 cells by measuring intracellular calcium mobilization upto 10 uM. The format is functional, cell-based. For orientation: A change in cytosolic calcium serves as a functional read-out for many receptors and channels.

For series [3], the target named is T3, 5-hydroxytryptamine receptor 2A (Homo sapiens, UniProt P28223). The experiment in a line: Agonist activity at human 5HT2A receptor expressed in HEK293 cells by measuring intracellular calcium mobilization upto 10 uM. It counts as functional, cell-based.
The target of series [4] is T1, 5-hydroxytryptamine receptor 2B. The experiment in a line: Agonist activity at human 5HT2B receptor expressed in HEK293 cells by measuring intracellular calcium mobilization upto 10 uM. The format is functional, cell-based.
Series [5] concerns the target T3, 5-hydroxytryptamine receptor 2A. The experiment in a line: Displacement of [3H]ketanserin from human 5HT2A receptor expressed in HEK293 cells. It counts as cell-based.
Series [6] addresses T4, 5-hydroxytryptamine receptor 2C (Homo sapiens, UniProt P28335).
T4 sequence (P28335 whole entry): T2 sequence (whole entry)
Put plainly: Displacement of [3H]mesulergine from human 5HT2C receptor expressed in HEK293 cells. It counts as cell-based.

Series [7] addresses T2, 5-hydroxytryptamine receptor 2C (Homo sapiens). Put plainly: Antagonist activity at human 5HT2C receptor expressed in HEK293 cells by measuring intracellular calcium mobilization. It counts as functional, cell-based. The method in brief: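 Antagonism measured as blockade of the 5-HT-evoked response at the human receptor, with affinity expressed as pKb.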
Series [8] in a line: Clearance in rat blood. Particulars: whole blood. It counts as ADME, organism-based. The method in brief:
(§1)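 Male rats (n = 3) received a 1 mg free base/kg iv bolus (2 mL/kg) of a 0.5 mg free base/mL solution in 25% (v/v) aqueous PEG400 containing 5% (v/v) DMSO. Brain penetration was assessed at 1 h.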

Series [9] can be described thus: Ratio of drug level in brain to plasma in rat. The note with it: brain and plasma. It counts as ADME. The method in brief:
as §1

Series [10] is described as follows: Bioavailability in rat at 3 mg/kg, po. The format is ADME, organism-based. The note with it: in vivo. The method in brief:
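Oral dosing was 3 mg free base/kg by gavage (5 mL/kg) to male rats (n = 3), from 0.6 mg free base/mL in 0.5% w/v Methocel with 5% DMSO. The iv reference arm was 1 mg free base/kg as a bolus (2 mL/kg) in 25% (v/v) aqueous PEG400 with 5% (v/v) DMSO, n = 3.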

T1 sequence (P41595 whole entry): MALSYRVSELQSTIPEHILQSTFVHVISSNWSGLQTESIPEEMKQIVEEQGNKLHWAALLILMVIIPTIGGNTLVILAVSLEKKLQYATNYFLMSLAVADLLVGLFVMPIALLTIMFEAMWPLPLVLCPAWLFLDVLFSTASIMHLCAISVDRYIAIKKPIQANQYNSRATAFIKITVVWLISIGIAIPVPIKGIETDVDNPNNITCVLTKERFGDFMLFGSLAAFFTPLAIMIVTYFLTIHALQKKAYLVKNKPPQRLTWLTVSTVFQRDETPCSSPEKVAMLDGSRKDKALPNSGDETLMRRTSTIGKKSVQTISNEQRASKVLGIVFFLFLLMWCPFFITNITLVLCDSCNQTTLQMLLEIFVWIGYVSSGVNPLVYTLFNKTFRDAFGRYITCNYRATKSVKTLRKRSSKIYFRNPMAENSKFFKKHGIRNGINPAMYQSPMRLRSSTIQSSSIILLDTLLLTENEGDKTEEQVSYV
T3 sequence (P28223 whole entry): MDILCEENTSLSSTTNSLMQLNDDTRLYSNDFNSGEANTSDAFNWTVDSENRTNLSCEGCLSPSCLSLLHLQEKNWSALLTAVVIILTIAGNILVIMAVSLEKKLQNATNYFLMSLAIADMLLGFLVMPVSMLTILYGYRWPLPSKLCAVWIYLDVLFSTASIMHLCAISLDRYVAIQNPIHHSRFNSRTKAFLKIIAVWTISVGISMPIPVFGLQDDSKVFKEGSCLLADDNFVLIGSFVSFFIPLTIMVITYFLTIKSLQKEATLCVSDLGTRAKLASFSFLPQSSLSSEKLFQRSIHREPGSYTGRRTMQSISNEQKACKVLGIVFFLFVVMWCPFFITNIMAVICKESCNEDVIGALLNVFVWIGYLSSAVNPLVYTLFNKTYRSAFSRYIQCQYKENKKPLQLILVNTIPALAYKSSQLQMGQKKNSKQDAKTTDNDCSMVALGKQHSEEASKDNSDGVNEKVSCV

For the compound `COc1ccc(N2Cc3sc4ccccc4c3C2=O)cc1OCCN1CCCCC1`, the inhibition constant Ki in series [1] is above 631 nM; in series [5], 398 nM; in [6], 3.16 nM. In addition, the result in [2], in series [3] and in [4] was inactive.
With `COc1ccc2c(c1)c1c(n2C)CN(c2ccc(OC)c(OCCN3CCCCC3)c2)C1=O`, the Ki is 794 nM in series [1], 1000 nM in [5] and 31.6 nM in series [6]. In addition, the outcome in series [2], in [3] and in series [4] was inactive.
`COc1ccc(N2Cc3sc4ccccc4c3C2=O)cc1OCCN1CCC(C)CC1`: the negative-log Kb (pKb) in [7] came out at 8.7. For the same compound, the inhibition constant (Ki) in series [1] is 200 nM; in series [5], above 794 nM; in series [6], 1.58 nM. The outcome in [2], in series [3] and in series [4] was inactive.
For `COc1ccc(N2Cc3c(c4cc(Cl)c(Cl)cc4n3C)C2=O)cc1OCCN1CCCCC1`, the Ki in series [1] is 200 nM; in [5], 501 nM; in series [6], 6.31 nM. Further, the outcome in series [2], in series [3] and in series [4] was inactive.
On to `COc1ccc(N2Cc3c(c4ccc(F)cc4n3C)C2=O)cc1OCCN1CCC(C)CC1`, for which the pKb in series [7] worked out at 7.5. Also, the Ki in series [1] was 251 nM; in series [5], 251 nM; in series [6], 15.8 nM. For the same compound, the result in [2], in series [3] and in series [4] was inactive.
With `COc1ccc(N2Cc3c(c4ccc(Cl)cc4n3C)C2=O)cc1OCCN1CCCCC1`, the inhibition constant Ki is 158 nM in [1], 316 nM in [5] and 5.01 nM in series [6]. Further, the outcome in [2], in series [3] and in series [4] was inactive.
For the compound `COc1ccc(N2Cc3c(c4cccc(F)c4n3C)C2=O)cc1OCCN1CCC(C)CC1`, the values for the Ki in [1], in series [5] and in series [6] were 31.6 nM, 251 nM and 2.51 nM, respectively. Further, the result in series [2], in series [3] and in series [4] was inactive.
Regarding `COc1ccc(N2Cc3c(c4cccc(F)c4n3C)C2=O)cc1OCCN1CCCCC1`, the outcome in series [2], in series [3] and in series [4] was inactive.
As to `COc1ccc(N2Cc3cc4ccccc4cc3C2=O)cc1OCCN1CCCCC1`, the outcome in series [2], in [3] and in [4] was inactive.
For the compound `COc1ccc(N2Cc3c(c4cc(F)ccc4n3C)C2=O)cc1OCCN1CCCCC1`, the result in series [2], in series [3] and in series [4] was inactive.
Take `COc1ccc(N2Cc3c(c4cc(Cl)ccc4n3C)C2=O)cc1OCCN1CCC(C)CC1`: the pKb in series [7] was 8.6. The inhibition constant (Ki) in series [1] was 39.8 nM; in series [5], 126 nM; in [6], 3.16 nM. The outcome in [2], in series [3] and in [4] was inactive. In addition, the clearance in series [8] was found to be 23 mL/min/kg. The partition ratio (Kp) in [9] turned out to be 1. This compound gave a bioavailability in [10] of 44%.
In the case of `COc1ccc(N2Cc3c(c4ccc(F)cc4n3C)C2=O)cc1OCCN1CCCCC1`, the results for the inhibition constant (Ki) in [1], in [5] and in series [6] were above 10000 nM, above 10000 nM and 12.6 nM, respectively. In addition, the outcome in [2], in series [3] and in series [4] was inactive.
Regarding `COc1ccc(N2C(=O)c3c(n(C)c4ccccc34)C2C)cc1OCCN1CCCCC1` (configuration not stated), the result in series [2], in series [3] and in series [4] was inactive.
For `COc1ccc(N2Cc3c(c4ccccc4n3C)C2=O)cc1OCCN1CCCCC1.Cl`, the inhibition constant Ki in series [1] is 200 nM; in series [5], 501 nM; in [6], 6.31 nM. The result in [2], in [3] and in series [4] was inactive. The clearance in [8] amounted to 53 mL/min/kg. The bioavailability in [10] came to 15%.
Take `COc1ccc2c(c1)c1c(n2C)CN(c2ccc(OC)c(OCCN3CCC(C)CC3)c2)C1=O`: the result in series [2], in [3] and in series [4] was inactive.
In the case of `COc1ccc(N2Cc3c(c4cc(Cl)ccc4n3C)C2=O)cc1OCCN1CCCCC1`, the Ki is above 1000 nM in series [1], 158 nM in series [5] and 2.51 nM in [6]. Also, the result in [2], in series [3] and in series [4] was inactive. For the same compound, in [8], the clearance worked out at 39 mL/min/kg. The bioavailability in series [10] came out at 21%.
In the case of `COc1ccc(N2Cc3c(c4ccc(Cl)cc4n3C)C2=O)cc1OCCN1CCC(C)CC1`, the Ki was 200 nM in series [1], 251 nM in series [5] and 3.98 nM in [6]. In addition, the outcome in series [2], in [3] and in [4] was inactive.
For the compound `COc1ccc(N2Cc3c(c4cc(F)ccc4n3C)C2=O)cc1OCCN1CCC(C)CC1`, the pKb in series [7] was determined as 8.6. Also, the Ki is 63.1 nM in series [1], 158 nM in series [5] and 2.51 nM in series [6]. For the same compound, the outcome in [2], in series [3] and in [4] was inactive.
For `COc1ccc(N2Cc3c(c4cc(Cl)c(Cl)cc4n3C)C2=O)cc1OCCN1CCC(C)CC1`, the result in series [2], in series [3] and in series [4] was inactive.

One may read the Ki as the dissociation constant of the complex between target and ligand, obtained from inhibition or displacement. Low values mean tighter binding, high ones weaker binding. The pKb is the Kb on a negative log10 scale, so that one unit is a factor of ten. Broadly, the clearance is the rate of elimination divided by the concentration. High values mean a high capacity for elimination, low ones a low capacity for elimination. Usually Kp stands for the ratio of the level in a tissue or fluid to that in plasma or blood. In general, bioavailability refers to dose-corrected exposure relative to a reference, in per cent.
